aDG glyco up – activators of alpha-DG glycosylation, primary screen, uHTS, Pro5-aDG cells, AlphaScreen; activation, % at 10 µM; AID 624168, 2012; hit rate 0.22% among 360,000; alpha-DG glycosylation AlphaScreen (IIH6); 0% Pro5, 100% B10-LARGE cell signal;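 active = activation of at least 8% versus controls, or a plate z-score of at least 8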;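 note: Pro5 are CHO cells carrying HIG-tagged alpha-DG that lacks glycosylation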
Jurkat NFkB inh – inhibitors of induced NF-kB luciferase reporter, primary screen, TCR NF-kB activation inhibitor project, cell-based, luminescence, uHTS; inhibition, % at 4 µM; AID 435003, 2010; hit rate 0.53% among 330,000; Jurkat, PMA/ionomycin-induced NF-kB luciferase reporter; in the data active = inhibition above about 50%
MPTP block – mitochondrial permeability transition pore inhibitors, primary screen, biochemical, isolated mouse mitochondria, absorbance; Ca2+ swelling absorbance, 30 min; inhibition, % at 10 µM; hit rate 1.4% among 360,000; AID 602449, 2012;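 active = inhibition of 50% or more, scaled per plate between neutral and stimulator controls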;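 note: 0% = DMSO wells given calcium and 100% = 1 mM EGTA wells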
697 NFkB inh – inhibitors of PMA/ionomycin-induced NF-kB reporter, 697 cells, primary screen, B-cell NF-kB inhibitor project, cell-based, luminescence, uHTS; 697 B-cell NF-kB luciferase reporter, 16 h; inhibition, % at 4 µM; hit rate 0.33% among 330,000; in the data active = inhibition above about 35%
NR2E3 ag-1 – NR2E3 agonists in two-hybrid cells, primary screen, cell-based, luminescence, CHO-S, Gal4-NCOR/VP16-NR2E3; Photoreceptor-specific nuclear receptor (Homo sapiens), Q9Y5X4; luciferase; inhibition of corepressor binding, % at 3.98 µM; hit rate 0.35% among 360,000; AID 602229, 2012;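 active = inhibition above the mean of all tested compounds plus 3 SD, cut at about 70% in these data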;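 note: 0% = DMSO with NR2E3 transfected cells and 100% = cells lacking NR2E3 construct; higher means lower luciferase signal from less NR2E3 corepressor binding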
Target sequence (Q9Y5X4 whole entry, looked up, the tested form may be a part): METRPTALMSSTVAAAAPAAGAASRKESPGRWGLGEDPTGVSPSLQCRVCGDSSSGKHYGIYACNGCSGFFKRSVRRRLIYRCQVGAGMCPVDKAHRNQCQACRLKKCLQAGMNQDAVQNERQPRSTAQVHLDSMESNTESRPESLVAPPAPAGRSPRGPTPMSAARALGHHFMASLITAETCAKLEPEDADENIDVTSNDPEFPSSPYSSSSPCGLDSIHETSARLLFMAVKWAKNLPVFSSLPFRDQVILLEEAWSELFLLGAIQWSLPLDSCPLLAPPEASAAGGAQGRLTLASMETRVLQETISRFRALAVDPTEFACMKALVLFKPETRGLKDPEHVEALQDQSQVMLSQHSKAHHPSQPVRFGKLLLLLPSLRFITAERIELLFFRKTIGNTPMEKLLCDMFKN
NR2E3 ag-2 – inhibitors of NR2E3-RetCOR corepressor binding, primary screen, NR2E3 agonist project, biochemical, TR-FRET, GST-NR2E3, biotin-RetCOR; 1536-well; Photoreceptor-specific nuclear receptor (Homo sapiens), Q9Y5X4; AID 2300, 2010; inhibition of corepressor binding, % at 4.78 µM; hit rate 0.12% among 320,000;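 active = percent inhibition above the cutoff of mean plus 3 SD of all tested compounds, set per screening campaign, cut at about 20% in these data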;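 note: 0% = DMSO wells and 100% = biotin wells as full block of FRET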
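Material – GST-tagged NR2E3 plus biotinylated RetCOR corepressor · Quantity – NR2E3 fusion 1.35 nM · Times – 5 h incubation at 4 °C · Medium – pH 7.5 Tris-based buffer · Technique – TR-FRET, Eu(K)-anti-GST donor, streptavidin-D2 acceptor, ex 340, em 617/671 nm · Benchmarks – high control biotin, low control 0.6% DMSO · Format – 1536-well plates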
Jurkat NFkB conf – PMA/ionomycin-induced NF-kB reporter inhibitors, Jurkat retest, confirmation, T-cell NF-kB inhibitor project, cell-based, luminescence, single concentration; Jurkat NF-kB luciferase, 16 h; hit rate 27% among 2,700; shares compounds with Jurkat NFkB inh; inhibition, % at 4 µM;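 active = inhibition reaching about 45% at 4 µM in either replicate, limit read from the data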;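 note: plate controls were PMA/ionomycin stimulated DMSO wells for no effect and unstimulated DMSO wells for full effect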
* hit, by the source's call; · = no result given. Compounds with a hit are over-represented: about 2.4% of the library has one in this group of screens.

SMILES	aDG glyco up	Jurkat NFkB inh	MPTP block	697 NFkB inh	NR2E3 ag-1	NR2E3 ag-2	Jurkat NFkB conf
COc1ccc(CS(=O)(=O)/C(Cl)=C(/Cl)C(=O)Nc2ccc(OC)nc2)cc1	-0.7	80.6*	-0.8	-155.7	73.7*	-3.3	84.8*
CCN(CC)c1ccc(/C=C2\SC(N)=NC2=O)cc1	-0.1	-40.6	-0.9	-19.6	4.7	·	·
Fc1ccc(OCCOCCN2CCCC2)cc1	-0.1	8.2	2.2	12.6	-17.9	-1.1	·
COc1cc(NC(=O)C/C(C)=N/NC(=O)C2CCCCC2)c(OC)cc1Cl	0.0	14.8	-0.5	11.2	-6.0	0.1	·
O=C(Nc1ccccn1)c1cc2cc([N+](=O)[O-])ccc2s1	-0.3	-155.6	-1.0	-9.9	-8.7	-4.0	-94.7
COc1ccc(-n2ncc3c(NC(C)C)ncnc32)cc1	-0.2	-175.7	-0.2	-242.3	-100.1	4.5	-124.1
CCC1(c2ccc(F)cc2)NC(=O)N(CC(=O)Nc2ccc(-c3nc4ccc(C)cc4s3)cc2)C1=O (stereo not given)	-0.1	-185.6	0.3	-178.2	-131.7	-1.8	-82.5
CCN1/C(=C/C=C/c2oc3ccc4ccccc4c3[n+]2CC)Oc2ccc3ccccc3c21	·	92.5*	·	-24.4	·	2.8	42.5
COC(=O)c1[nH]c2ccc(Br)cc2c1NC(=O)CN1CCN(C2CCCCC2)CC1	-0.2	68.3*	1.3	-0.6	20.1	-0.6	45.6*
C[C@H](O)[C@@H]1CN2CCc3c([nH]c4ccccc34)[C@@H]2C[C@@H]1N(C)C(=S)NCCc1ccccc1	-0.1	·	0.8	·	2.6	·	·
COc1ccc(C2(c3ccc(OC)cc3)NC(=O)N(CC(=O)NCC(F)(F)F)C2=O)cc1	0.0	-3.6	0.8	5.3	-9.1	2.2	·
Cc1ccc2c(c1)sc1nc(=O)n(-c3ccccc3)c(=O)n12	0.0	-183.4	2.6	-169.0	-51.6	7.0	-114.3
Cc1ccc2c(c1)N(C)/C(=C/c1cccc[n+]1C)S2	0.1	74.5*	0.0	9.2	-25.9	-0.5	16.6
Cc1c(C(=O)C(=O)N2CC=C(c3ccccc3)CC2)c2ccccc2n1C	0.3	52.7*	-0.4	-52.4	-11.5	-4.6	19.9
COc1ccc(C)cc1NC(=O)NCc1ccc(F)cc1	1.3	-4.7	-0.8	7.4	-23.3	2.5	·
Cc1ccc(S(=O)(=O)N2C[C@@H]3[C@H]4CC[C@H](C4)[C@@H]3[C@@H](C)[C@@H]2c2ccn(Cc3ccccc3)c2)cc1	0.4	·	-1.7	9.9	-1.1	·	·
CCN1CCN(S(=O)(=O)c2ccc(Cl)c(C(=O)N(C)Cc3cccc(Cl)c3Cl)c2)CC1	0.4	-6.4	-1.3	-11.3	6.8	1.0	·
CN(C)S(=O)(=O)c1ccc(Cl)c(C(=O)Nc2nc3ccccc3[nH]2)c1	-0.3	-7.0	-1.9	5.9	-1.7	0.2	·
Fc1cccc(Cl)c1C1SCc2nc3ccccc3n21 (stereo not given)	-0.3	·	-1.6	·	0.6	·	·
O=C(CSc1nnc(-c2ccc(Br)cc2)o1)Nc1cccc(C(=O)O)c1	-0.1	74.6*	-1.1	8.0	-169.3	3.1	18.5
CCOC(=O)Nc1nc(-c2ccccc2)c(C(=O)c2ccc(Cl)cc2)s1	-0.3	53.8*	4.5	8.2	37.0	4.9	55.5*
O=C(NC1CCCCCC1)c1ccc([N+](=O)[O-])s1	2.8	-6.6	0.5	-8.2	-10.7	·	·
O=C(OCC(=O)N1CCC(c2ccccc2)=N1)c1ccc(Cl)s1	0.4	-172.5	-0.2	6.0	-7.8	·	7.0
CN(C)CCCNc1c2ccccc2nc2ccccc12	-0.2	99.4*	-0.6	34.5	-18.8	-1.9	-57.0
CC(OC(=O)c1ccc2ccccc2n1)C(=O)Nc1ccc(N2CCOCC2)cc1 (stereo not given)	0.1	-6.2	-2.2	7.0	-16.2	2.4	·
SMILES	aDG glyco up	Jurkat NFkB inh	MPTP block	697 NFkB inh	NR2E3 ag-1	NR2E3 ag-2	Jurkat NFkB conf
CCCCCCC(NC(=O)c1ccc(C)cc1)C(=O)O (stereo not given)	0.0	·	-0.3	3.2	-3.1	·	·
COc1cc(NC(=O)c2ccc(F)cc2)c(OC)cc1Cl	0.3	-3.8	4.4	1.4	-15.8	-1.8	·
CCC(CO)NCC#Cc1ccccc1 (stereo not given)	-0.1	-1.5	0.5	4.6	-16.8	-0.1	·
CC(C)(C)C1=CC(=Nc2ccccc2N)C=C(C(C)(C)C)C1=O	-0.5	1.5	38.1	6.4	-139.8	0.7	·
O=Cc1cc2ccccc2nc1SCc1ccc(Cl)c(Cl)c1	-0.3	56.9*	-1.0	-6.5	-21.6	0.2	44.1
COc1ccc(-n2cc(CNCCc3nc(C)cc(C)n3)c(-c3ccccc3Cl)n2)cc1	0.6	10.2	3.4	4.5	-24.6	-2.5	·
COc1ccc(N(CC(=O)NCCSCc2ccccc2C)S(=O)(=O)c2ccccc2)cc1	0.6	9.9	0.3	-14.2	1.1	0.2	·
CCC(=NCCc1c(C)[nH]c2ccc(C)cc12)C1=C(O)CC(c2ccccc2)CC1=O (stereo not given)	-0.3	63.9*	0.7	-22.4	-7.5	2.0	9.6
COC1C(=O)CCC2(CO2)C1(O)C1(C)OC1CC=C(C)C (stereo not given)	-0.2	·	0.4	·	17.5	·	·
COc1cccc(OC)c1C(=O)Nc1ccc(C(=O)NCc2ccccc2)cc1	-0.3	0.4	-1.5	-4.6	-6.4	3.0	·
CC1=NN(c2ccc(C)cc2C)C(=O)C1C(c1ccccc1O)C1C(=O)N(c2ccc(C)cc2C)N=C1C (stereo not given)	-0.1	10.1	-0.2	9.3	-9.9	5.2	·
CNC[C@H](CC1CCCCC1)NC[C@H](Cc1ccccc1)NCCC12CC3CC(CC(C3)C1)C2	-0.4	91.2*	6.5	21.2	9.6	-1.9	45.2
CC(C)c1ccc(NC2CCCN(C(=O)c3ccc(N4CCOCC4)cc3)C2)cc1 (stereo not given)	0.5	4.5	-0.6	-11.9	-11.2	2.6	·
CCOC(=O)N1CCC(N(CCCOC)C(=O)Nc2ccc(CC)cc2)CC1	0.1	-16.4	-0.5	-10.0	-20.5	-2.8	·
COc1cc(CC(=O)OCC(=O)c2ccc3c(c2)OCCO3)cc(OC)c1OC	0.8	60.7*	-0.6	0.7	13.9	1.4	37.8
Cc1cccc(OCCNC(=O)c2ccc(Cl)c(S(=O)(=O)NCc3cccnc3)c2)c1	-0.1	66.2*	1.0	-27.6	-33.6	3.4	39.6
